Screens (PubChem)
A selection: hits, their analogues and other compounds. The true share with any hit is near 2.3%.
TAAR1 agonist: human TAAR1 agonism; CHO RD-HGA16 TAAR1, Fluo-8 calcium fluorescence; vehicle wells 0%, saturating PEA agonist 100%; activation, % at 3 µM; 360,000 compounds, 0.99% hits;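 active means activation above the mean activation of all test compounds in the run plus 3 SD, cut at about 38% in these data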
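System: CHO-derived RD-HGA16 cells with stable Gα16 and human TAAR1 / Times: 17-24 h plating, Fluo-8 75 min 37 °C, 30 min RT / Technique: calcium-sensitive Fluo-8 signal, excitation 470-495, emission 515-575 nm / Measure: % activation relative to PEA EC100 response / Benchmarks: DMSO and PEA EC100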
OXTR agonist: agonists of human oxytocin receptor; P30559; CHO-OTR cells, Fluo-8 calcium fluorescence; normalized: DMSO 0%, oxytocin 100%; activation, % at 3 µM; 320,000 compounds, 0.32% hits; AID 2435;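 active means activation above the mean of all tested compounds plus 3 SD, cutoff set per screening run, cut at about 20% in these data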;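 further: peak over basal fluorescence ratio from a 100 s FLIPR kinetic read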
OXTR potentiate: potentiators of human oxytocin receptor | AID 2445 | 320,000 compounds, 0.061% hits | CHO-OTR cells, Fluo-8 calcium fluorescence, potentiator mode; 0% = oxytocin EC15, 100% = EC100 | activation, % at 3 µM;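 active means activation above that plate's cutoff, the mean activation of tested compounds plus 3 SD, cut at about 6.6% in these data, passing the limit was not always enough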
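Material: human OTR in CHO cells. Compound: 3.0 µM, one dose. Timing: compound 6 min at room temperature before oxytocin, 100 s read. Evaluation: % activation of max/min ratio relative to oxytocin controls. Replication: single well per compound, singlicate. Signal: Fluo-8 calcium dye fluorescence.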
TAAR1 antag: human TAAR1 antagonism | inhibition, % at 3 µM | Q96RJ0 | 360,000 compounds, 1.5% hits | CHO RD-HGA16 TAAR1, Fluo-8 calcium fluorescence, antagonist;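 active means inhibition above a per-plate cutoff, the mean inhibition of test compounds on that plate plus 3 SD, cut at about 49% in these data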
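Test system: hTAAR1-expressing CHO RD-HGA16 cells, Gα16-coupled; Probe or stimulus: EC80 β-phenethylamine stimulus; Compound dosing: single nominal final test compound concentration of 3 µM; Timing: 140 s kinetic read after compound, 140 s after agonist; Signal: Fluo-8 calcium-sensitive fluorescence; Measure: % inhibition of agonist calcium response; Controls: DMSO and EC80 PEA controls.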
V1aR counter: counter-screen for oxytocin receptor agonists: human V1a receptor agonists. CHO-V1R cells, Fluo-8 calcium fluorescence, agonist mode; 0% DMSO, 100% 3 nM vasopressin. 320,000 compounds, 0.25% hits. activation, % at 3 µM. P37288;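 active means activation above the mean activation of all tested compounds plus 3 SD, per screening run, cut at about 20% in these data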;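 further: signal is peak over basal fluorescence ratio across a 100 second FLIPR read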
Target sequence (P37288 whole entry, looked up): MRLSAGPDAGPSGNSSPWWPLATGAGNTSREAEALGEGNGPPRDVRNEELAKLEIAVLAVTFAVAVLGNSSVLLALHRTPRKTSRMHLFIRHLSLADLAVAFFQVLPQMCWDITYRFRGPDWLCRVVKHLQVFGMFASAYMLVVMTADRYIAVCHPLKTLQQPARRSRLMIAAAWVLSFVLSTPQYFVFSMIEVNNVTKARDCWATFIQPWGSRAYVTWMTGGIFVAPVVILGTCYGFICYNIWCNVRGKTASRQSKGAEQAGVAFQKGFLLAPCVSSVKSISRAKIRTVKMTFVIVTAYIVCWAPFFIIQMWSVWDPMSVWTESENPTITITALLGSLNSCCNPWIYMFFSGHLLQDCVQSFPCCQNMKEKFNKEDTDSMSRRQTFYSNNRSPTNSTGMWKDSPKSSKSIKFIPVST
Large screens that a line does not name were inactive.

CCOC(=O)C1=C(C)N(c2ccccc2)C(=O)/C1=C\c1cccs1	none
COc1ccc(OCC(=O)Nc2cccc(-c3nc4ccccc4o3)c2)cc1	TAAR1 antag 49
COc1ccc(CNC(=O)c2sc(=O)n(Cc3ccc(-c4ccccc4)cc3)c2C)cc1OC	TAAR1 antag 65 (no result: OXTR agonist, OXTR potentiate, V1aR counter)
C[C@H](O)[C@@H]1C(=O)N2CCc3c([nH]c4c(-c5ccccc5)cccc34)[C@@H]2C[C@@H]1N(C)C(=O)Nc1cccc2ccccc12	none (no result: OXTR agonist, OXTR potentiate, V1aR counter)
CC1CCC(CN2C(Nc3ccccc3)=NC[C@@H]2Cc2ccccc2)CC1 (some centres undefined)	TAAR1 agonist 44.3
CCCCNc1c2c3c(cccc3n(C)c1=O)C(=O)c1ccccc1-2	OXTR agonist 134.0, V1aR counter 134.3 (no result: TAAR1 agonist, TAAR1 antag)
CC1(C(=O)N2CCCCC2)CCN1C(=O)C1(c2ccccc2)CC1 (centres undefined)	none (no result: OXTR agonist, OXTR potentiate, V1aR counter)
COc1ccc(C2NN=C(c3ccc(C)cc3)S2)cc1OC (centres undefined)	none
Cc1ccc(NC(=O)CN(C)CC(=O)Nc2cccc(F)c2)cc1S(=O)(=O)N1CCCCCC1	TAAR1 antag 50
CC(C)(C)C(=O)CSc1nc2ncc(Br)cc2[nH]1	none
COc1ccc(-c2csc(NC(=O)C3=NN(c4ccccc4)C(=O)CC3)n2)cc1	TAAR1 antag 56.6
COc1c(C(=O)Nc2ccc(Cc3ccncc3)cc2)ccc2ccccc12	TAAR1 antag 55
CCOC(=O)N1CCN(C(=O)C2CCN(C(=O)c3ccccc3C)CC2)CC1	TAAR1 agonist 66 (no result: OXTR agonist, OXTR potentiate, V1aR counter)
CCOC(=O)C1=C(C)Nc2ccccc2N=C1NC(=O)C1CCN(C(=O)c2ccccc2C)CC1	TAAR1 antag 49
O=C(Oc1cccc(Nc2ncnc3ccccc23)c1)c1cccnc1	none
COC(=O)[C@]12CCCCC=C1N(CCc1ccc(OC)c(OC)c1)C(=O)[C@H](CC(=O)N1CCSCC1)C2	TAAR1 antag 60.6 (no result: OXTR agonist, OXTR potentiate, V1aR counter)
O=C(O)CSc1nnc(COc2cccc3cccnc23)n1-c1ccc(Cl)cc1	none
Cc1ccc(N=CNc2ccc(C)cc2C)c(C)c1	none
CC1=NN(C(N)=S)C(=O)C1N=Nc1c(Br)cc(Br)cc1Br (centres undefined)	TAAR1 agonist 39
COc1ccc(OC)c(NC(=O)C2CC2c2ccccc2)c1 (centres undefined)	none
Cc1ccc2nc(C)c(CN3CCN(c4ccc([N+](=O)[O-])cc4Cl)CC3)n2c1	TAAR1 agonist 43
CCN(CC)c1ccc2cc(-c3nnc(-c4ccncc4)o3)c(=O)oc2c1	TAAR1 agonist 39.7 (no result: OXTR agonist, OXTR potentiate, V1aR counter)
COc1cccc(C(=O)Nc2cc(C)c3c(=O)oc4ccccc4c3n2)c1	none
Cc1ccccc1NC(=O)C(=O)NCC1CCCN1S(=O)(=O)c1cccs1 (centres undefined)	none
COc1cc(C(=O)Oc2cccc(Nc3ncnc4ccccc34)c2)cc(OC)c1OC	TAAR1 antag 82
C=CCN(c1ccccc1)S(=O)(=O)c1ccc(Cl)c(C(=O)OCC(=O)c2[nH]c(C)c(C(C)=O)c2C)c1	TAAR1 antag 50
CCn1c(N2CCN(S(=O)(=O)c3ccc(Cl)cc3)CC2)nc2ccccc21	TAAR1 antag 72.4
COc1ccc(C(=O)Cn2c(NCCCO)nc3ccccc32)cc1	none (no result: OXTR agonist, OXTR potentiate, V1aR counter)
O=C1COc2ccc(C(=O)COC(=O)Cc3ccc(Cl)cc3)cc2N1	none
COc1ccc2c(COC(=O)CC3Sc4ccccc4NC3=O)cc(=O)oc2c1 (centres undefined)	TAAR1 antag 54
Fc1ccc(-n2cc(-c3ccccc3)c3c(NN4CCOCC4)ncnc32)cc1	none
O=[N+]([O-])c1ccccc1OC/C(=N\O)c1ccccc1	none
O=C(/C=C/c1ccccc1)n1cnnc1SC/C=C/c1ccccc1	none
COc1ccc(OC)c(S(=O)(=O)N2CCC(C(=O)Nc3ccc(C)c(C)c3)CC2)c1	TAAR1 antag 61
CCCNC(=O)c1cc2c(c(-c3cccc(-c4ccc(F)cc4)c3)n1)[C@@H](CCO)N(S(=O)C(C)(C)C)C2 (some centres undefined)	TAAR1 antag 49 (no result: OXTR agonist, OXTR potentiate, V1aR counter)
COc1ccc(C(=O)NNC(=O)c2cc3cc([N+](=O)[O-])ccc3oc2=O)cc1OC	none
CCOC(=O)C1CCCN(C(=O)CCCn2nnnc2CN2CCOCC2)C1 (centres undefined)	TAAR1 agonist 40 (no result: OXTR agonist, OXTR potentiate, V1aR counter)
C=CCN(c1ccccc1OC)S(=O)(=O)c1cccc(C(=O)OCC(=O)c2c(N)n(C)c(=O)n(C)c2=O)c1	TAAR1 antag 51.7 (no result: OXTR agonist, OXTR potentiate, V1aR counter)
C(=C\c1ccccc1)/C=N/n1cnnc1	none
N#CC1=C(N)NC(SCC(=O)c2ccc(Cl)cc2)=C(C#N)C12CCCC2	TAAR1 antag 51.1
COC(=O)c1cccc(NC(=O)c2ccc3c(c2)C(=O)N(Cc2cccnc2)C3=O)c1C	none
CC1(C)SC(=S)N(/N=C/c2ccccc2)C1N(O)C(=O)Nc1ccc([N+](=O)[O-])cc1 (centres undefined)	TAAR1 agonist 44
C=CCN(c1ccc(OC)cc1)S(=O)(=O)c1ccc(Cl)c(C(=O)OCC(=O)NC2CC2)c1	none
CCC1(c2ccc(C)cc2)NC(=O)N(CC(=O)Nc2cccc(S(=O)(=O)N3CCCC3)c2)C1=O (centres undefined)	none
CC(=O)Nc1ccc2c(COC(=O)CC3Sc4ccccc4NC3=O)cc(=O)oc2c1 (centres undefined)	none
CCCCCCCCCCCCCCCC[n+]1ccc(/C=N/O)cc1	TAAR1 antag 78
CC1CCN(c2ccc3c(c2)S(=O)(=O)c2cccc(C(=O)NC[C@@H]4CCCO4)c2C3=O)CC1	TAAR1 antag 60
COc1cc(/C=C(/C#N)c2ccccc2)ccc1Oc1ccc([N+](=O)[O-])cn1	none
C[C@H]1[C@@H](c2ccccc2)Oc2ccc(Cl)cc2S(=O)(=O)N1Cc1cccc(Cl)c1	none (no result: OXTR agonist, OXTR potentiate, V1aR counter)
Cc1ccc(NC(=O)c2cc(-c3cccc(O)c3)on2)cc1C	TAAR1 antag 52.2
Cc1ccc2c(c1)C(=O)C(=O)N2Cc1ccc(C(F)(F)F)cc1	TAAR1 antag 55
CC1Cc2cc(/C=C3/SC(=S)NC3=O)ccc2O1 (centres undefined)	none
Clc1ccc(-c2n[nH]c3c2Cc2ccccc2-3)cc1Cl	none (no result: TAAR1 agonist, TAAR1 antag)
COc1ccc(C(=O)Nc2ccc(Cl)c(S(=O)(=O)N3CCOCC3)c2)cc1	TAAR1 antag 61
COCCCNC(=S)N1CCN(c2nc(-c3ccc(F)cc3)cs2)CC1	TAAR1 antag 52.2
COc1ccc(NC(=O)C2(C)Cc3c(-c4cccc(C(N)=O)c4)ccnc3O2)cc1 (centres undefined)	none (no result: OXTR agonist, OXTR potentiate, V1aR counter)
CCc1nc2c(OCc3ccc(Cl)cc3)cccn2c1N(C)C(=O)C1CC1	none (no result: OXTR agonist, OXTR potentiate, V1aR counter)
COc1cccc(-c2cnc3c(NC(C)=O)cc(-c4cc(OC)c(OC)c(OC)c4)cn23)c1	TAAR1 antag 51 (no result: OXTR agonist, OXTR potentiate, V1aR counter)
Nc1ncnc2c1ncn2[C@@H]1O[C@H](COP(=O)(O)O)[C@@H](O)[C@H]1O	none
CCCOc1ccc(Br)cc1CSC(=N)N	TAAR1 agonist 80.5, TAAR1 antag 50.4
